Source: PubChem BioAssay
CHOP inh: inhibitors of CHOP induction in ER stress response. CHO-K1 CHOP-promoter luciferase, tunicamycin-induced, 15-18 h. inhibition, % at 10 µM. 220,000 tested, 3.8% active. AID 2732;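 active = compounds that reduced the stress-induced luciferase reporter signal by more than about 70% of percent inhibition, limit read from the data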
UPR CHOP act: activators of apoptotic arm of unfolded protein response (CHOP). CHO-CHOP luciferase reporter, UPR activation, luminescence; percent of tunicamycin response over DMSO baseline. activation, % at 10 µM. 330,000 tested, 0.34% active. AID 449763;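 active = at 10 µM dose, activation of 40% or more, normalized to positive control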
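assay system = CHO CHOP reporter cells | amount = 500 CHO-CHOP cells per well | buffer or medium = F12 with 10% FBS | incubation = 16-18 h cell attachment, then 6 h compound exposure, 37 °C | detection = luminescence read with Steady-Glo | read-out = percent activation relative to tunicamycin control | controls = tunicamycin high control, DMSO low control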
697 NFkB inh: inhibitors of the PMA/ionomycin-induced NF-kB reporter in 697 B cells; 697 B-cell NF-kB luciferase reporter, 16 h; inhibition, % at 4 µM; 330,000 tested, 0.33% active; in the data active = inhibition above about 35%
XBP1 UPR activ: adaptive UPR (XBP1) activation; AID 463104; activation, % at 20 µM; CHO-XBP1 luciferase reporter, IRE1-XBP1 UPR activation, luminescence; percent of tunicamycin response, DMSO as zero; 330,000 tested, 0.33% active;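 active = versus positive control, 20 µM dose yields 30% or more activation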
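Material: IRE1-XBP1 luciferase reporter CHO line / Quantity: one thousand reporter cells per well / Buffer or medium: F12 with 10% serum / Compound: 20 µM single concentration, DMSO 1% / Times: 6 h treatment, 37 °C / Detection: Steady-Glo luciferase glow luminescence, 10 min after reagent addition / Benchmarks: tunicamycin high, DMSO low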
Jurkat NFkB inh: inhibitors of the PMA/ionomycin-induced NF-kB reporter in Jurkat cells; PMA/ionomycin-induced NF-kB luciferase reporter, luminescence; inhibition, % at 4 µM; 330,000 tested, 0.53% active; in the data active = inhibition above about 50%
XBP1 UPR conf: confirmation of adaptive unfolded protein response (XBP1) activators; shares compounds with XBP1 UPR activ; CHO-XBP1 IRE1-XBP1 luciferase reporter, luminescence; activation, % at 20 µM; 1,000 tested, 63% active; AID 485299;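 active = reporter signal at least 30% of the positive control's activation in two or more of four replicate wells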
Hits are given with their value. Shown is part of a subset that was picked to be rich in hits.

Screening CN(C)S(=O)(=O)c1ccc(N2CCCC2)c(C(=O)Nc2nccs2)c1 returned UPR CHOP act inactive, 697 NFkB inh inactive, XBP1 UPR activ 60, Jurkat NFkB inh inactive and XBP1 UPR conf 69.
CC(NC(=O)COC(=O)C1(C)CC1(Cl)Cl)c1ccccc1 (configuration not stated) was read as UPR CHOP act inactive, 697 NFkB inh inactive, XBP1 UPR activ inactive and Jurkat NFkB inh inactive.
`O=C(Nc1ncc(Cc2cccc(Cl)c2)s1)c1cccs1` gave CHOP inh inactive, UPR CHOP act inactive, 697 NFkB inh inactive, XBP1 UPR activ inactive and Jurkat NFkB inh inactive.
Screening CCN=C1S/C(=C\c2cn(CC(=O)NCc3ccco3)c3ccccc23)C(=O)N1CC returned UPR CHOP act inactive, 697 NFkB inh inactive, XBP1 UPR activ 116, Jurkat NFkB inh inactive and XBP1 UPR conf 97.
`CC(Oc1ccccc1Cl)C(=O)Nc1ccccc1C(=O)N1CCOCC1` (configuration not stated) gave UPR CHOP act inactive, 697 NFkB inh inactive, XBP1 UPR activ 32.5, Jurkat NFkB inh inactive and XBP1 UPR conf inactive.
For Cc1sc(NC(=O)c2ccco2)c(C(c2cccnc2)N2CCN(c3ccc(F)cc3)CC2)c1C (configuration not stated) the results were UPR CHOP act inactive, 697 NFkB inh inactive, XBP1 UPR activ 33, Jurkat NFkB inh inactive and XBP1 UPR conf inactive.
Screening CCOC(=O)C1=C(O)/C(=C/c2cc(OC)c(OC)c(OC)c2)SC1=Nc1ccc(OC)cc1 returned CHOP inh inactive, UPR CHOP act inactive, 697 NFkB inh inactive, XBP1 UPR activ 35.9, Jurkat NFkB inh inactive and XBP1 UPR conf inactive.
`N#CC(Cc1ccc(O)c(O)c1)C(=O)N1CCc2ccccc21` (configuration not stated) gave CHOP inh inactive.
Screening COc1ccccc1NC(=O)CSc1nc(O)cc(=O)[nH]1 returned CHOP inh inactive, UPR CHOP act inactive, 697 NFkB inh inactive, XBP1 UPR activ inactive and Jurkat NFkB inh inactive.
OCCCn1c(C2CCCN2c2nc(-c3ccc(F)cc3)cs2)nc2cc(Cl)c(N3CCCCC3)cc21 (configuration not stated) was read as UPR CHOP act inactive, 697 NFkB inh inactive, XBP1 UPR activ 100, Jurkat NFkB inh inactive and XBP1 UPR conf 48.
`CCC[C@@H](CNC)NC[C@H](Cc1ccccc1)NCCCCc1ccccc1` gave UPR CHOP act inactive, 697 NFkB inh inactive, XBP1 UPR activ 45.5, Jurkat NFkB inh inactive and XBP1 UPR conf inactive.
For CCO/C([O-])=N/c1sn[n+](C)c1C the results were CHOP inh inactive, UPR CHOP act inactive, 697 NFkB inh inactive, XBP1 UPR activ inactive and Jurkat NFkB inh inactive.
Screening COc1ccc(CCn2c(=S)[nH]c3cc(C(=O)NCc4ccco4)ccc3c2=O)cc1OC returned CHOP inh 96, UPR CHOP act inactive, 697 NFkB inh inactive, XBP1 UPR activ 62, Jurkat NFkB inh inactive and XBP1 UPR conf 66.
Screening CCOc1ccc(NC(=O)CN(c2ccc(OC)cc2)S(=O)(=O)c2cccs2)cc1 returned UPR CHOP act inactive, 697 NFkB inh inactive, XBP1 UPR activ inactive and Jurkat NFkB inh inactive.
`c1ccc(OCc2nc3ccccc3s2)cc1` gave CHOP inh inactive, UPR CHOP act inactive, 697 NFkB inh inactive, XBP1 UPR activ inactive and Jurkat NFkB inh inactive.
Screening COc1ccc(-c2cc(C(=O)Nc3cc(OC)cc(C(=O)Nc4cccc(C(F)(F)F)c4)c3)[nH]n2)cc1 returned CHOP inh inactive, UPR CHOP act inactive, 697 NFkB inh inactive, XBP1 UPR activ 37, Jurkat NFkB inh inactive and XBP1 UPR conf inactive.
`COc1ccc2c(c1)N(C)/C(=C1/SC(=NCc3ccccc3)N(c3ccccc3)C1=O)S2` gave CHOP inh inactive, UPR CHOP act inactive, 697 NFkB inh inactive, XBP1 UPR activ inactive and Jurkat NFkB inh inactive.
CCOc1cc2c3c(c1)C(C)=CC(C)(C)N3C(=O)C2=O was read as CHOP inh inactive, UPR CHOP act inactive, 697 NFkB inh inactive, XBP1 UPR activ 41, Jurkat NFkB inh inactive and XBP1 UPR conf 32.
Cc1cc(C(C)(C)C)ccc1OC(=O)C1=CC=CN2CCS(=O)(=O)N=C12 was read as UPR CHOP act inactive, 697 NFkB inh inactive, XBP1 UPR activ inactive and Jurkat NFkB inh inactive.
